Data: ChEMBL document CHEMBL5661970 (Cancer Res, 2006)

Legend:
[1] = target: Epidermal growth factor receptor (Homo sapiens, UniProt P00533); test: Inhibition of EGFR phosphorylation in serum starved human A-431 cells incubated for 1 hr by immunoblotting analysis; format: cell-based
How it was run: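 Cells starved overnight in basic medium with 0.5% FBS, incubated 1 h with compound or 0.1% DMSO, then stimulated 5 min at 37°C with human recombinant cognate ligand. Receptor immunoprecipitated from lysate and immunoblotted for phosphotyrosine; IC50 by nonlinear regression of percent inhibition, n = 4.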

Ephrin type-B receptor 2 = Ephrin type-B receptor 2 (Homo sapiens, UniProt P29323); test: Inhibition of EphB2 (unknown origin) in presence of ATP
How it was run: (§1)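 Cell-free kinase assay using recombinant tyrosine kinases with 1 μmol/L ATP, run in quadruplicate. IC50 values determined.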

HUVEC = test: Inhibition of cell migration in VEGF-induced serum-starved human HUVEC cells at 1 nmol/L incubated for 22 hrs by calcein AM staining based fluorescence plate reader analysis relative to control; format: functional
How it was run: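 HUVECs starved 5 h in EBM-2 with 0.1% BSA, placed in upper chamber of microchamber plate; lower chamber held 10 ng/mL VEGF, 0.1% FBS, 0.1% BSA. Compound in both chambers. After 22 h, migrated cells stained with 4 μg/mL calcein AM, read at 485/530 nm; 100%/0% set with/without VEGF in 0.1% DMSO; n = 10.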

LoVo = test: Antitumor activity against human LoVo cells xenografted in gamma-irradiation induced RH-rnu/rnu athymic rat assessed as tumor growth inhibition at 1.0 mg/kg, po administered once daily for 2 weeks and measured on day 14 relative to control; format: functional; conditions: light or radiation study, 336 h, read-out: TGI
How it was run: (§2)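 Rats were γ-irradiated with 7 Gy whole body, and 24 h later received s.c. tumor cells. Fragments (20-30 mg) from ~1,500 mm3 tumors were then implanted s.c. into irradiated athymic rats. Oral dosing at 0.2 or 1 mg/kg or vehicle ran once daily for 2 weeks from day 0. Tumors were measured with calipers twice weekly (length×width²×0.5). TGI% was taken versus vehicle on day 14 (BxPC-3: day 13), with an unpaired t test on RTV.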

SK-HEP1 = test: Antitumor activity against human SK-HEP1 cells xenografted in gamma-irradiation induced RH-rnu/rnu athymic rat assessed as tumor growth inhibition at 0.2 mg/kg, po administered once daily for 2 weeks and measured on day 14 relative to control; format: functional; conditions: SK-HEP1, light or radiation study, 336 h, read-out: TGI
[2] = AUC (0-infinity) in F344/N JcL-rnu athymic rat at 1 mg/kg, po measured upto 72 hrs by HPLC-MS/MS analysis; format: ADME, organism-based; conditions: in vivo
How it was run: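 Female athymic rats, four per group, given a single oral dose suspended in 0.5% methyl cellulose in water. Tail-vein blood was drawn at set times up to 72 h. Serum was spiked with internal standard, deproteinated with acetonitrile and analysed by HPLC-MS/MS. AUCinf came from noncompartmental analysis.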

Focal adhesion kinase 1 = Focal adhesion kinase 1 (Homo sapiens, UniProt Q05397); test: Inhibition of Fak (unknown origin) in presence of ATP; how it was run: as §1
[3] = Maximum concentration at steady state in F344/N JcL-rnu athymic rat at 0.2 mg/kg/day, po measured upto 72 hrs by HPLC-MS/MS analysis; format: ADME, organism-based; conditions: in vivo
How it was run: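 Steady-state serum levels for repeated oral 0.2 mg/kg daily dosing were simulated from single-dose serum data (female F344/N JcL-rnu rats, four per group, tail-vein sampling to 72 h, HPLC-MS/MS, noncompartmental analysis), not measured directly.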

CAKI-1 = test: Antitumor activity against human CAKI-1 cells xenografted in gamma-irradiation induced RH-rnu/rnu athymic rat assessed as tumor growth inhibition at 0.2 mg/kg, po administered once daily for 2 weeks and measured on day 14 relative to control; format: functional; conditions: CAKI-1, light or radiation study, 336 h, read-out: TGI; how it was run: as §2

Epidermal growth factor receptor, sequence (P00533 whole entry): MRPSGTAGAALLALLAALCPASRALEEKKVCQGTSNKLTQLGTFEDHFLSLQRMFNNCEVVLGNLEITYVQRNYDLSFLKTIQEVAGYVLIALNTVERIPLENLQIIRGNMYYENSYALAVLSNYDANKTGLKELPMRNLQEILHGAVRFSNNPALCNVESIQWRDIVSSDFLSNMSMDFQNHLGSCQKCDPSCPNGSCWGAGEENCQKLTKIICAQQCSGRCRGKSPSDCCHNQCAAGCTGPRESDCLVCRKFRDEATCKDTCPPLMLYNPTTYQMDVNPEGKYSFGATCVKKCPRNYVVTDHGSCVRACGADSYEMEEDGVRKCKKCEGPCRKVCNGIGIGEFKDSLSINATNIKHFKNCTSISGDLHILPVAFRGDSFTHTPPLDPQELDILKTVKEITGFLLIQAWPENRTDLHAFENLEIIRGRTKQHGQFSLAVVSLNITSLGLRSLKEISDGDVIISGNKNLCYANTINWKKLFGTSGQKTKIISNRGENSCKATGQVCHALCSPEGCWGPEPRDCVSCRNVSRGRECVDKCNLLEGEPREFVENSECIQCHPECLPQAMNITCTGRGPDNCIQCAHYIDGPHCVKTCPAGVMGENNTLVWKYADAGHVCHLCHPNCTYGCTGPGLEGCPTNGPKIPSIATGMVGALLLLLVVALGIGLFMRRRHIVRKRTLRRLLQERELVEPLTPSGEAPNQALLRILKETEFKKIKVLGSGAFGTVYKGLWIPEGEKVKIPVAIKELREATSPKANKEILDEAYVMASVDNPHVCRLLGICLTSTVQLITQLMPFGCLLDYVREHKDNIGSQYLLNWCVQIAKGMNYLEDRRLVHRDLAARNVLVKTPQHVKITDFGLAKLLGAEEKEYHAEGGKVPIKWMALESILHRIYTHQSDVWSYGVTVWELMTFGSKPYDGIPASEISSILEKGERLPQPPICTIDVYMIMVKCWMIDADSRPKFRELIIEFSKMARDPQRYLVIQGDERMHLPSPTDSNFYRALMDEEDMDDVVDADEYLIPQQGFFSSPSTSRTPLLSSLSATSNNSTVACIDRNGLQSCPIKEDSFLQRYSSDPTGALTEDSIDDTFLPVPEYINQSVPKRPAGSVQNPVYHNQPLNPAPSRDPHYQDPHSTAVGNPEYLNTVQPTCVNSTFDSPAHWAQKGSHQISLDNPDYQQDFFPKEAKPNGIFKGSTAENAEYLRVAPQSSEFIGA
Focal adhesion kinase 1, sequence (Q05397 whole entry): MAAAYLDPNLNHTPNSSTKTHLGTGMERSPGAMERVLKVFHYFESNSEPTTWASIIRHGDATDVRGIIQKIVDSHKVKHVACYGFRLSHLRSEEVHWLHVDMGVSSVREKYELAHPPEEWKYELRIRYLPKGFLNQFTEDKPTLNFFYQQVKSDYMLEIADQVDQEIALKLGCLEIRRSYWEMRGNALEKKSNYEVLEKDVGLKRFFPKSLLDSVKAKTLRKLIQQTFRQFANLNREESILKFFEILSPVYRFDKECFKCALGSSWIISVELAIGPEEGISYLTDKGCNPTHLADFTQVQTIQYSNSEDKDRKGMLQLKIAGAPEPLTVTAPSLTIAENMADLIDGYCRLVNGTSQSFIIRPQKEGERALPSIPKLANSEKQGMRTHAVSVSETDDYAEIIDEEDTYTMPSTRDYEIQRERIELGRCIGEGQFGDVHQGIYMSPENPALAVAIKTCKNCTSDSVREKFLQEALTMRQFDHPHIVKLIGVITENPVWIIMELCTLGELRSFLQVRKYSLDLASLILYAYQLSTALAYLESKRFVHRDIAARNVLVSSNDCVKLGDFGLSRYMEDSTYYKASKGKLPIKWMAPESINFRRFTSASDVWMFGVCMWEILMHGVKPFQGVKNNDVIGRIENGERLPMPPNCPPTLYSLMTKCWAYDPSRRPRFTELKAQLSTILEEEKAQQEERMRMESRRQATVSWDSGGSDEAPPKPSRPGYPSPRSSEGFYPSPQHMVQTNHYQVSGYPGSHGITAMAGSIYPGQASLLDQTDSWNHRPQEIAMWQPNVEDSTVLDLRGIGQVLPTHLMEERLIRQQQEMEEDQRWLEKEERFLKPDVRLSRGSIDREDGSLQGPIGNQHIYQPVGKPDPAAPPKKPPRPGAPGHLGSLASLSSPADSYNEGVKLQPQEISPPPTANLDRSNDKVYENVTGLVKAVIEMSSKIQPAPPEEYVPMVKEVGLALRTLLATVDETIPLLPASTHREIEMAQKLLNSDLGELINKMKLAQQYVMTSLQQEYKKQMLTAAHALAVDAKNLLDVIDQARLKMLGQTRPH
Ephrin type-B receptor 2, sequence (P29323 whole entry): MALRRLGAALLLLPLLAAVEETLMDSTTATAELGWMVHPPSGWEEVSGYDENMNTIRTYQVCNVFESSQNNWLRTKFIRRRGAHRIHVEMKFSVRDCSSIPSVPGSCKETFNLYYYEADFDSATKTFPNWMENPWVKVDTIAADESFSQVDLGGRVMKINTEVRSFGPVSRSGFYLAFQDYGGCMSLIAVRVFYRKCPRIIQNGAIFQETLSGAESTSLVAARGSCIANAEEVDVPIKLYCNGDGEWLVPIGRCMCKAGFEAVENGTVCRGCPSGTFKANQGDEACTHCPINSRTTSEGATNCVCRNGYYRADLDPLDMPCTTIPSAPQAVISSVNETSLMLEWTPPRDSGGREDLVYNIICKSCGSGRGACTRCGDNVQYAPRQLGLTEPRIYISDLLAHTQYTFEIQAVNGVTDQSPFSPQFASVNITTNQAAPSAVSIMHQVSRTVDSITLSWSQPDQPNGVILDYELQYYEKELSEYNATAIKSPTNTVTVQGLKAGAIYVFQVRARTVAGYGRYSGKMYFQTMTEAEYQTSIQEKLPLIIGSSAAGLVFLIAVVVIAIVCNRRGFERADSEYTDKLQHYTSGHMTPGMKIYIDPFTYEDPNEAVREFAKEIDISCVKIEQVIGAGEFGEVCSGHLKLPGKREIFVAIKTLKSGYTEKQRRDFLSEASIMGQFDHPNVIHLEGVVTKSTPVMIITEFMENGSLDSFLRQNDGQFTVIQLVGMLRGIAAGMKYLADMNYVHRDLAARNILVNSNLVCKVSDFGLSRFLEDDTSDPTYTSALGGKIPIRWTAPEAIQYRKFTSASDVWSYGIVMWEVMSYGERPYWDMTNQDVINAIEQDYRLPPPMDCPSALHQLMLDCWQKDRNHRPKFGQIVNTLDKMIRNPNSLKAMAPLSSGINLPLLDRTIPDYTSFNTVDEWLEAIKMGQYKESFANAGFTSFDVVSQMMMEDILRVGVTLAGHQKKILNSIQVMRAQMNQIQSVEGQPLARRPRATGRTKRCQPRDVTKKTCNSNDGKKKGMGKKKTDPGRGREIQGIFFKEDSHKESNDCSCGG

COc1cc2nccc(Oc3ccc(NC(=O)Nc4cc(C)on4)c(Cl)c3)c2cc1OC [TIVOZANIB]
IC50 [1]: Not Determined(Insoluble) | IC50 (Ephrin type-B receptor 2): 0.024 µM | inhibition at 0.001 µM (HUVEC): ~40% | inhibition in vivo at 1 mg/kg (LoVo): > 100% | inhibition in vivo at 0.2 mg/kg (SK-HEP1): 59.4% | AUC(0-inf) [2]: 7640 ng·h/mL | IC50 (Focal adhesion kinase 1): > 1 µM | Cmax [3]: 124 ng/mL | inhibition in vivo at 0.2 mg/kg (CAKI-1): 26.9%
